Measurements as given in ChEMBL document CHEMBL4043295, “Marbostat-100 Defines a New Class of Potent and Selective Antiinflammatory and Antirheumatic Histone Deacetylase 6 Inhibitors” (J Med Chem, 2018).
Activity calls are given as the source filed them. No cut-off for these calls is given here.

Columns and labels:
[1] = target: T1, Protein deacetylase HDAC6 (Homo sapiens, UniProt Q9UBN7); experiment: Inhibition of full length recombinant human N-terminal GST-tagged HDAC6 expressed in baculovirus-infected Sf9 insect cells using RHKK(Ac)AMC as substrate after 90 mins by fluorimeter
T1 sequence (Q9UBN7 whole entry): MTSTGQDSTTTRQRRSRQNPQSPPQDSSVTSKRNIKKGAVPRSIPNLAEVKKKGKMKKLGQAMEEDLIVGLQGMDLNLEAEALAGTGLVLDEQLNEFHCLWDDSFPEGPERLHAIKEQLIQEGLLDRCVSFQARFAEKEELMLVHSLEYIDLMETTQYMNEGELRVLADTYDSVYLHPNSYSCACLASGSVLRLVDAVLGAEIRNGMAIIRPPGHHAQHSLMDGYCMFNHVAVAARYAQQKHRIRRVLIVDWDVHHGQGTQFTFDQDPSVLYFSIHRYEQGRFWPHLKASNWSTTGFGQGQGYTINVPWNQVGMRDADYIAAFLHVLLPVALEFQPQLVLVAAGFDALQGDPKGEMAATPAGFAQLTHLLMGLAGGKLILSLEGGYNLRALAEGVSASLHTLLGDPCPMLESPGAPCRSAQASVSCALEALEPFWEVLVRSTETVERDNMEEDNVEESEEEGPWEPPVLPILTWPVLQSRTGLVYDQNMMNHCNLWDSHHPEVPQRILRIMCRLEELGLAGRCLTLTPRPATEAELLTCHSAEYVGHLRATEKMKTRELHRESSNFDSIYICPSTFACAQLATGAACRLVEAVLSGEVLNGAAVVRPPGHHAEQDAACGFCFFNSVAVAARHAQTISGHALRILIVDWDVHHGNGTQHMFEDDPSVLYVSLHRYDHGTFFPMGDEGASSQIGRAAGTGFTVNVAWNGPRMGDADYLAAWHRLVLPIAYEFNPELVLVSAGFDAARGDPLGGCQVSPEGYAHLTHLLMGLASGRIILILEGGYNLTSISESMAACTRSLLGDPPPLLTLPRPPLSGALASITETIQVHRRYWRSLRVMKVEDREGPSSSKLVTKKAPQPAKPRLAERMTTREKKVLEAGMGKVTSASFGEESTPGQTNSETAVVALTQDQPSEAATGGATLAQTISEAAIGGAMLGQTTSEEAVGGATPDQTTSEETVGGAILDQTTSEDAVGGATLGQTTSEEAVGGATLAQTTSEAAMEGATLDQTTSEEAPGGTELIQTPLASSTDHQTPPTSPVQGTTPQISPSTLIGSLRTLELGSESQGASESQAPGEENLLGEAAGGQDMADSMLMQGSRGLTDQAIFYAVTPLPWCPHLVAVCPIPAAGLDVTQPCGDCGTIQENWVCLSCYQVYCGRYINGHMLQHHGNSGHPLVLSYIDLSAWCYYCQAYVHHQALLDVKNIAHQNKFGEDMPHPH

[2] = target: T2, Histone deacetylase 8 (Homo sapiens, UniProt Q9BY41); experiment: Inhibition of recombinant human C-terminal His-tagged HDAC8 (1 to 377 residues) expressed in baculovirus-infected insect cells using RHK(Ac)K(Ac)AMC as substrate after 60 mins by fluorimeter
T2 sequence (Q9BY41 whole entry): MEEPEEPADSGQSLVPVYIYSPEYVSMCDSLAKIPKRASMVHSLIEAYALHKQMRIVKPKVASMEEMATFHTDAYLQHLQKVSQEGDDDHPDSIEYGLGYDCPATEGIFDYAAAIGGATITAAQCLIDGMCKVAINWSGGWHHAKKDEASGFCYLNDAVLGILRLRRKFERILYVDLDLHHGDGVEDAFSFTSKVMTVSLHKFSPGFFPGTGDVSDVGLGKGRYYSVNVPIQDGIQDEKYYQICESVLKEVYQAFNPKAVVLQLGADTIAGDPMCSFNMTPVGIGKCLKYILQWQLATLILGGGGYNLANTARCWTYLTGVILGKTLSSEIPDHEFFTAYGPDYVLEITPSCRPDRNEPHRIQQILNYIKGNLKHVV

[3] = target: Histone deacetylase 2 (Homo sapiens, UniProt Q92769); experiment: Inhibition of full length recombinant human C-terminal GST-tagged HDAC2 expressed in baculovirus-infected insect cells using RHKK(Ac)AMC as substrate after 60 mins by fluorimeter
Sequence of Histone deacetylase 2 (Q92769 whole entry): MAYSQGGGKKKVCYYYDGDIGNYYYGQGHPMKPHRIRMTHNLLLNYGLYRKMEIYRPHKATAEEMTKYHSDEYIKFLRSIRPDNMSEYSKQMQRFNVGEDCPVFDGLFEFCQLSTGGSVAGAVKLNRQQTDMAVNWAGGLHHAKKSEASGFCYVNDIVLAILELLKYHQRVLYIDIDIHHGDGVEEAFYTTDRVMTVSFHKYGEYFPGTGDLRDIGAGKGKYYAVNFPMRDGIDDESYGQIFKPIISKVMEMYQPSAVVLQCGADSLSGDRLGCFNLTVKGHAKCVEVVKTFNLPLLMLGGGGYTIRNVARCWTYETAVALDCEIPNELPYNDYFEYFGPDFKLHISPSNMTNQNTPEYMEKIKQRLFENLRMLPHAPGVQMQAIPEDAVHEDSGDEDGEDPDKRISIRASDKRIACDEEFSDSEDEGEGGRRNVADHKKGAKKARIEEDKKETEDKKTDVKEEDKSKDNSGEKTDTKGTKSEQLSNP

[4] = target: T3, Protein deacetylase HDAC6 (Homo sapiens) (UniProt Q9UBN7); experiment: Inhibition of HDAC6 in human MV4-11 cells assessed as induction of alpha-tubulin hyperacetylation after 24 hrs by Western blot method; assay type: cell-based
T3 sequence (whole entry): T1 sequence (Q9UBN7 whole entry)
Summary of the method: (§1)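 MV4-11 cells were exposed to the inhibitor, from 5 nM to 10 µM for 24 h or at 50 nM for 10 min to 48 h. Lysates were immunoblotted for acetylated tubulin, acetylated histone H3 and HDAC6. Acetyl-tubulin was quantified by densitometry normalised to HSP90. MS-275 at 5 µM for 24 h was the comparator. Blots are representative of at least two independent experiments.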

[5] = test system: HEL; experiment: Cell cycle arrest in human HEL cells at 5 uM after 24 hrs by propidium iodide staining-based flow cytometric method; assay type: functional
[6] = test system: PBMC; experiment: Induction of apoptosis in human PBMC at 5 uM after 24 hrs by Annexin V/propidium iodide staining-based flow cytometric method; assay type: cell-based
[7] = Inhibition of class 1 HDAC in human MV4-11 cells assessed as induction of histone hyperacetylation at 5 uM after 24 hrs by Western blot method; assay type: cell-based; summary of the method: as §1
[8] = test system: Jurkat; experiment: Cell cycle arrest in human Jurkat cells at 5 uM after 24 hrs by propidium iodide staining-based flow cytometric method; assay type: functional
[9] = test system: MV4-11; experiment: Cell cycle arrest in human MV4-11 cells assessed as accumulation at sub-G1 phase at 5 uM after 24 hrs by propidium iodide staining-based flow cytometric method; assay type: functional
Summary of the method: (§2)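 Cells were stained with propidium iodide and analysed by flow cytometry for cell-cycle distribution and the subG1 fraction (fragmented DNA). Representative of at least two independent experiments.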

[10] = species: Homo sapiens; experiment: Selectivity ratio of Ki for recombinant human C-terminal GST-tagged HDAC2 to Ki for full length recombinant human N-terminal GST-tagged HDAC6
Summary of the method: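 Recombinant human HDAC2 and HDAC6 enzymes, fluorescence-based activity assay. […] IC50s were curve-fitted from duplicate determinations. Ki was calculated from IC50 by the Cheng–Prusoff equation, and the ratio was taken from these Ki values. TSA served as internal standard.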

[11] = test system: MV4-11; experiment: Cell cycle arrest in human MV4-11 cells assessed as accumulation at sub-G1 phase at 30 to 50 nM after 24 hrs by propidium iodide staining-based flow cytometric method; assay type: functional; summary of the method: as §2
[12] = test system: Mus musculus; experiment: Toxicity in DBA/1J mouse collagen-induced arthritis model assessed as effect on red blood cell count at 42.3 mg/kg, ip administered every morning for 12 to 14 days measured post last dose relative to vehicle-treated control; assay type: organism-based; conditions: in vivo
[13] = test system: Mus musculus; experiment: Antiarthritic activity in DBA/1J mouse collagen-induced arthritis model assessed as decrease in clinical scores at 42.3 mg/kg, ip administered every morning for 6 days measured post last dose; assay type: functional, organism-based
Summary of the method: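 Collagen type II-induced arthritis in mice, second experiment, treated at 42.3 mg/kg (equimolar dose) versus vehicle. Clinical arthritis scores were followed from the beginning of treatment.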

[14] = test system: Mus musculus; experiment: Antiarthritic activity in DBA/1J mouse collagen-induced arthritis model assessed as decrease in ratio of articular bone surface to articular bone volume at 42.3 mg/kg, ip administered every morning for 12 to 14 days measured post last dose by microCT method relative to vehicle-treated control; assay type: functional, organism-based
[15] = test system: Mus musculus; experiment: Toxicity in DBA/1J mouse collagen-induced arthritis model assessed as effect on white blood cell count at 42.3 mg/kg, ip administered every morning for 12 to 14 days measured post last dose relative to vehicle-treated control; assay type: organism-based; conditions: in vivo
[16] = test system: Mus musculus; experiment: Antiarthritic activity in DBA/1J mouse collagen-induced arthritis model assessed as reduction of articular bone erosion in arthritic hind paw at 42.3 mg/kg, ip administered every morning for 12 to 14 days measured post last dose by microCT method relative to vehicle-treated control; assay type: functional, organism-based
[17] = test system: Mus musculus; experiment: Toxicity in DBA/1J mouse collagen-induced arthritis model assessed as effect on hemoglobin concentration at 42.3 mg/kg, ip administered every morning for 12 to 14 days measured post last dose relative to vehicle-treated control; assay type: organism-based; conditions: in vivo

| SMILES | Ki [1] [nM] | Ki [2] [nM] | Ki [3] [nM] | alpha-tubulin hyperacetylation (active/not active) [4] | further results |
| --- | --- | --- | --- | --- | --- |
| O=C(/C=C/c1ccc(Cn2c3c(c4ccccc42)CCN2C(=O)CCCC32)cc1)NO (centres undefined) | 14.1 | 720 | 234 |  |  |
| CN1C(=O)C2c3c(n(Cc4ccc(C(=O)NO)cc4)c4ccccc34)CCN2C1=O (centres undefined) | 1.86 | 761 | 995 |  |  |
| CN1C(=O)C2CN(Cc3c2c2ccccc2n3Cc2ccc(/C=C/C(=O)NO)cc2)C1=O (centres undefined) | 4.15 | 205 | 66.5 |  |  |
| Nc1ccccc1NC(=O)c1ccc(CNC(=O)OCc2cccnc2)cc1 [ENTINOSTAT] |  |  |  |  | Activity [5]: Active; Activity [6]: Toxic; inhibition (INH) [7]: Active; Activity [8]: Active; Activity [9]: Active |
| O=C(NO)c1ccc(Cn2c3c(c4ccccc42)C2CCN(C3)C2)cc1 (centres undefined) | 6.51 | 1540 | 6100 |  | Ratio Ki [10]: 940 |
| CN1C(=O)C2CN(Cc3c2c2ccccc2n3Cc2cccc(/C=C/C(=O)NO)c2)C1=O (centres undefined) | 72.2 | 13.1 | 768 |  |  |
| CN1CC2CN(Cc3c2c2ccccc2n3Cc2ccc(C(=O)NO)cc2)C1=O (centres undefined) | 0.51 | 528 | 484 | Active |  |
| Cc1[nH]c2ccccc2c1CCNCc1ccc(/C=C/C(=O)NO)cc1 |  |  |  |  | Activity [11]: Active |
| O=C(NO)c1ccc(Cn2c3c(c4ccccc42)CCN2C(=O)CCCC32)cc1 (centres undefined) | 30.2 | 1680 | 7240 |  |  |
| CN1C(=O)C2CN(Cc3c2c2ccccc2n3Cc2ccc(C(=O)NO)cc2)C1=S (centres undefined) | 0.45 | 40.4 | 469 | inactive |  |
| CN1C(=O)C2CN(Cc3c2c2cc(OCCN4CCOCC4)ccc2n3Cc2ccc(C(=O)NO)cc2)C1=O.Cl (centres undefined) | 0.48 | 721 | 313 |  | Activity [12]: Non-Toxic; Activity [13]: Active; Activity [14]: Active; Activity [15]: Non-Toxic; Activity [16]: Active; Activity [17]: Non-Toxic |
| CN1C(=O)N2Cc3c(c4ccccc4n3Cc3ccc(C(=O)NO)cc3)C(C2)C1=S (centres undefined) | 0.88 | 701 | 943 | Active |  |
| COc1ccc2c(c1)c1c(n2Cc2ccc(C(=O)NO)cc2)CN2CC1C(=O)N(C)C2 (centres undefined) | 0.16 | 299 | 370 | inactive |  |
| CN1CN2Cc3c(c4ccccc4n3Cc3ccc(C(=O)NO)cc3)C(C2)C1=O (centres undefined) | 0.23 | 427 | 1360 | inactive |  |

The next lines start with results.

| Ki [1] [nM] | Ki [2] [nM] | Ki [3] [nM] | alpha-tubulin hyperacetylation (active/not active) [4] | SMILES | further results |
| --- | --- | --- | --- | --- | --- |
| 0.08 |  |  |  | CN1C(=O)C2CN(Cc3c2c2cc(OCc4ccccc4)ccc2n3Cc2ccc(C(=O)NO)cc2)C1=O (centres undefined) |  |
| 0.42 |  |  |  | CN1C(=O)C2CN(Cc3c2c2cc(O)ccc2n3Cc2ccc(C(=O)NO)cc2)C1=O (centres undefined) |  |
| 0.15 | 124 | 310 | Active | COc1ccc2c(c1)c1c(n2Cc2ccc(C(=O)NO)cc2)CN2CC1C(=O)N(C)C2=O (centres undefined) |  |
| 1.78 |  |  |  | CN1C(=O)C2CN(Cc3c2c2ccc4ccccc4c2n3Cc2ccc(C(=O)NO)cc2)C1=O (centres undefined) |  |
| 0.7 | 999 | 5200 |  | CN1C(=O)[C@@H]2CN(Cc3c2c2ccccc2n3Cc2ccc(C(=O)NO)cc2)C1=O |  |
| > 20000 | > 40000 | > 10000 |  | CN1C(=O)C2CN(Cc3c2c2ccccc2n3Cc2ccc(C(=O)O)cc2)C1=O (centres undefined) |  |
| 2.01 | 294 | 3200 |  | CN1C(=O)[C@H]2CN(Cc3c2c2ccccc2n3Cc2ccc(C(=O)NO)cc2)C1=O |  |
| 0.32 | 93.3 | 70.8 | Active | COc1ccc2c3c(n(Cc4ccc(C(=O)NO)cc4)c2c1)CN1CC3C(=O)N(C)C1=O (centres undefined) |  |
